# Laboratory results published in PubChem BioAssay.
# The other results are listed elsewhere or left out. Values without a mark were called inactive. Activity calls are given as the source filed them.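 Rule for the calls, unless noted: active = mean percent activation of the reporter above a cutoff set as the average over tested compounds plus their standard deviation; inactive = the rest.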
# What was measured:
# [1] = target: (Lyso)-N-acylphosphatidylethanolamine lipase (Mus musculus) (UniProt Q8VD66); experiment: ABHD4 inhibitors, retest, confirmation, biochemical, fluorescence polarization, mouse (AID 720658;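 active = mean inhibition across replicates above the hit cutoff set in the primary screen, cut at about 30% in these data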;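 note: 0% = wild-type ABHD4 with DMSO and 100% = catalytically dead S159A mutant with DMSO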); details: purified mABHD4, FP-Rh probe fluorescence polarization; at 8.92 µM; stronger effect = higher value
# Outline: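 material = wild-type mouse ABHD4 | signal = fluorescence polarization, excitation 525 nm, emission 598 nm | times = 45 min compound pretreatment plus 60 min FP-Rh labeling, 25 °C | also added = Rhodamine-tagged fluorophosphonate probe FP-Rh | read-out = percent inhibition scaled between wild-type DMSO and S159A mutant wells | medium = HEPES-saline buffer with 0.01% Pluronic F-127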
# [2] = target: Oxysterols receptor LXR-beta (Homo sapiens) (UniProt P55055); experiment: LXR agonists, Gal4 luciferase reporter, confirmation, counter-screen for hcDAF-12 agonist project, cell-based, luminescence, HEK293, H. contortus campaign (AID 743027); details: HEK293 Gal4-LXR tk-luc reporter, 24 h, at 6.8 µM, stronger effect = higher value, normalized: DMSO 0%, positive control 100%
# Outline: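 Assay system: HEK293 Gal4-LXR luciferase reporter cells | Measure: % activation relative to DMSO and positive-control wells | Benchmarks: DMSO-only wells as low, positive-control wells as high | Timing: 24 h compound exposure at 37 °C, 5% CO2 | Detection: Luciferase luminescence read with One-Glo reagent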
# [3] = system: Nuclear hormone receptor DAF-12 (Haemonchus contortus); experiment: H. contortus DAF-12 receptor agonists, confirmation, cell-based, luminescence, HEK293, lit1-tk-luc, triplicate (AID 743032;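 active = mean activation across triplicate tests above the threshold derived from the earlier primary screen, cut at about 5.5% in these data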;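 note: 0% = DMSO only wells and 100% = 3 µM Δ7-dafachronic acid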); details: HEK293 hcDAF-12 lit1-tk-luc reporter, at 6.8 µM, stronger effect = higher value, % of Δ7-dafachronic acid response
# [4] = system: DAF-12 nuclear receptor (Heterodera glycines), GAL4-LBD fusion; experiment: H. glycines DAF-12 receptor agonists, confirmation, cell-based, luminescence, HEK293, GAL4-LBD fusion (AID 743050;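 active = mean activation over triplicate wells above the hit cutoff derived from the earlier primary screen, cut at about 11% in these data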;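 note: 0% = DMSO low control and 100% = 2 mM sodium butyrate high control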); details: HEK293 GAL4-hgDAF12 luciferase reporter, agonist mode; at 6.8 µM; stronger effect = higher value; percent of butyrate response
# [5] = target: Oxysterols receptor LXR-beta (Homo sapiens) (UniProt P55055); experiment: LXR agonists, Gal4 luciferase reporter, confirmation, counter-screen for hgDAF-12 agonist project, cell-based, luminescence, HEK293, H. glycines campaign (AID 743051;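 active = mean activation of the triplicate above a set limit carried over from the primary screen, none filed active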); details: 24 h, at 6.8 µM, stronger effect = higher value
# Outline: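 test system = Gal4-LXR luciferase reporter HEK293 cells | times = 3 h cell plating, then 24 h compound exposure at 37 °C | signal = luciferase luminescence | benchmarks = DMSO low control, 0.68% final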
# Chain of Oxysterols receptor LXR-beta (Homo sapiens) (P55055 whole entry, looked up, the tested form may be a part): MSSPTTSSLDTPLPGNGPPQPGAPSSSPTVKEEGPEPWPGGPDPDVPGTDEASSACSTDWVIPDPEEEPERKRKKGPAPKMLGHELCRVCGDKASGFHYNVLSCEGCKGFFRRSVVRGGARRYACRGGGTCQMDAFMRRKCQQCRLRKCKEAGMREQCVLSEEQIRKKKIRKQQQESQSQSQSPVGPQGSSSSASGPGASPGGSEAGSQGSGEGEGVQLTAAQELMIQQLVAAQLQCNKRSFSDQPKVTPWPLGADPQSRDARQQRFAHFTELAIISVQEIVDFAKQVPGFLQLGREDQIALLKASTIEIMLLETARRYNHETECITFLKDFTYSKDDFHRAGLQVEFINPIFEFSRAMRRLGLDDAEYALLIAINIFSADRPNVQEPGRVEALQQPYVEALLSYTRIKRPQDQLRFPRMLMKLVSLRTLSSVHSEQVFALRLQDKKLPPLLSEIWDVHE
# Chain of (Lyso)-N-acylphosphatidylethanolamine lipase (Mus musculus) (Q8VD66 whole entry, looked up): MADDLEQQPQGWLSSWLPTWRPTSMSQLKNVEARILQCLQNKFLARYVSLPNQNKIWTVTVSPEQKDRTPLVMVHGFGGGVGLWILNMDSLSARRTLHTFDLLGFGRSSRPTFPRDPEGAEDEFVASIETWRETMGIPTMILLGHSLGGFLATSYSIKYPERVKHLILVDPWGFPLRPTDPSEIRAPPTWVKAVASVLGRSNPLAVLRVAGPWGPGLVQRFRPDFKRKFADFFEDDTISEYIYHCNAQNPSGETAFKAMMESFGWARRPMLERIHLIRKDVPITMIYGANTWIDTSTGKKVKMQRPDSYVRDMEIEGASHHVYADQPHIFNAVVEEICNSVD
smiles,measurement,setting,value
O=C(O)c1cc([N+](=O)[O-])c(Nc2cccc3ccccc23)c([N+](=O)[O-])c1,inhibition,[1],39.9% (active)
Cc1ccc(NN=Nc2nc3c([nH]2)c(=O)n(C)c(=O)n3C)cc1,activation,[2],-0.08%
same,activation,[3],3.07%
c1ccc2sc(NN=C3CCCC3)nc2c1,inhibition,[1],-1.86%
same,activation,[2],1.38%
same,activation,[3],6.89% (active)
COc1cc(/C=C2/C(=O)NN(c3cccc(Cl)c3)C2=O)cc(Br)c1O,inhibition,[1],38.8% (active)
Clc1ccc(-c2cc(-c3ccccn3)on2)c(Cl)c1,activation,[2],1.95%
same,activation,[3],12.6% (active)
CCN1C(=O)/C(=C2/Sc3ccccc3N2CCCS(=O)(=O)O)SC1=S,inhibition,[1],24.3%
Cc1oc2cc(Br)c(O)c(Br)c2c1C(=O)c1ccccc1,inhibition,[1],53% (active)
CCC(CO)Oc1cc(NC(=O)c2cccc(F)c2)c2ncn(C(C)C)c2c1 (configuration not stated),inhibition,[1],1.62%
O=C(Nc1ccc(Cl)cc1)C1c2cccc[n+]2CC(=O)N1Cc1ccc2c(c1)OCO2 (configuration not stated),activation,[2],-0.2%
same,activation,[3],2.78%
Oc1ccc(/C=N/Nc2ccc(C(F)(F)F)cn2)cc1O,inhibition,[1],34% (active)
O=C(O)c1ccc(N/N=C/c2cn(-c3ccccc3)nc2-c2cccs2)cc1,inhibition,[1],57.4% (active)
same,activation,[4],19.1% (active)
same,activation,[5],0.89%
CC(C)(C)NC(=O)C(c1ccncc1)N(C(=O)CNC(=O)c1ccco1)c1ccc2c(c1)OCO2 (configuration not stated),activation,[2],-0.43%
same,activation,[3],-0.59%
CC(C)COC(=O)n1c(=O)oc2ccc(S(=O)(=O)N3CCCCC3)cc21,inhibition,[1],49.4% (active)
NNc1nc2c(Cl)cccc2s1,inhibition,[1],24%
same,activation,[2],-0.01%
same,activation,[3],1.23%
CCCCCCSc1ccc(-c2nc3ccc(Cl)cn3c2NCc2ccccc2)cc1,inhibition,[1],5.45%
NC(N)=N/N=C/c1ccc(OCc2ccc(Cl)cc2Cl)cc1,inhibition,[1],46.2% (active)
C/C(=N/NC(=S)Nc1ccccc1)c1ccc2c(c1)OCO2,activation,[2],0.01%
same,activation,[3],0.89%
Cc1cc(C)nc(Nc2n[nH]c(-c3ccccc3N)n2)n1,activation,[2],2.12%
same,activation,[3],8.91% (active)
COC(=O)c1oc2ccc(Br)cc2c1NC(C)=O,inhibition,[1],-0.79%
NS(=O)(=O)c1ccccc1NC(=O)c1c(O)c2ccccc2[nH]c1=O,activation,[2],1.36%
same,activation,[3],9.27% (active)
Nc1ccc2[nH]c(=S)sc2c1,activation,[2],0.01%
same,activation,[3],2.92%
CCc1ccc(NC(=O)N2CCc3ccccc3C2)cc1,activation,[2],0.65%
same,activation,[3],7.24% (active)
O=C(c1cc(-c2ccccc2O)on1)N1CCCC1,activation,[2],0.82%
same,activation,[3],6.57% (active)
CN(CC(=O)Nc1cccc(F)c1)C(=O)C1CC(=O)N(CCc2ccccc2)C1 (configuration not stated),activation,[2],-0.05%
same,activation,[3],4.2%
C(=N\Nc1ccc2ccccc2n1)/c1ccc2c(c1)OCO2,activation,[2],1.28%
same,activation,[3],4.85%
Cc1cccc(Nc2nc(-c3ccccc3)cs2)n1,activation,[2],1.85%
same,activation,[3],16% (active)
Cc1cc(O)c(C(=O)/C=C/c2c(F)c(F)c(F)c(F)c2F)c(=O)o1,activation,[2],-0.23%
same,activation,[3],-1.06%
Nc1ccccc1/C=N\N=C/c1ccccc1N,activation,[2],1.76%
same,activation,[3],12.4% (active)
COc1ccc(C(=O)Nc2sc(C)c(C)c2CN2CCOCC2)cc1,activation,[2],0.23%
same,activation,[3],4.47%
O=C(/C=C/c1cnc2ccccc2n1)NC1CCCCCC1,activation,[2],0.79%
same,activation,[3],4.58%
COc1ccc(Nc2nc(-c3ccccc3)cs2)cc1,activation,[2],1.88%
same,activation,[3],18.8% (active)
Cc1cccc(C(=O)N2CCc3c([nH]c4ccccc34)C2CC(C)C)n1 (configuration not stated),activation,[2],0.01%
same,activation,[3],6.29% (active)
Cc1ccc(OCc2nc3ccccc3n2C)cc1,activation,[2],1.32%
same,activation,[3],5.18%
CC(=O)N1CCN(c2ccccc2NC(=S)NC(=O)c2cc3ccccc3o2)CC1,activation,[2],-0.28%
same,activation,[3],1.71%
O=C(O)c1[nH]c2ccccc2c1C(c1cccc(O)c1)c1c(C(=O)O)[nH]c2ccccc12,activation,[2],-0.02%
same,activation,[3],4.41%
NNC(=O)C1CCCn2c1nc1sc3c(c1c2=O)CCCC3 (configuration not stated),activation,[2],-0.2%
same,activation,[3],4.24%
CCc1ccc(-c2cc(C(=O)NN3CCN(C)CC3)c3ccccc3n2)cc1,activation,[2],-0.24%
same,activation,[3],0.58%
